zfTRPN1 agonist: agonists of zebrafish TRPN1 channel; AID 1424; activation, % at 3 µM; HEK293 zebrafish TRPN1-YFP, Fluo-8 calcium fluorescence; 100% = response to 87 µM carbachol; 220,000 compounds, 0.18% hits;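 active = activation above its plate's cutoff, the mean activation of test wells on that plate plus 3 SD, cut at about 19% in these data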;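 note: 0% = DMSO alone and 100% = 87 µM carbachol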
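Material – zebrafish TRPN1-YFP in HEK293 cells · Doses – 3 µM single point · Schedule – dye 1 h 37 °C plus 30 min RT · Signal – Fluo-8 calcium fluorescence, excitation 470-495 nm, emission 515-575 nm · Read-out – % activation versus carbachol response · Control set – carbachol high, DMSO low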
CRFBP-R2 agonist: agonists of human CRF-binding protein/CRF-R2 receptor complex. 350,000 compounds, 0.46% hits. HEK293 CRF-R2/CRF-BP, calcium dye fluorescence (FLIPR); percent of saturating CRF peptide response. activation, % at 13.2 µM. AID 588473;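 active = activation of at least 50%, plus an integration ratio under a set limit after plate pattern correction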;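 note: plate controls were neutral control wells without compound for no effect and CRF at EC100 for full effect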
CRFBP-R2 block: antagonists of CRF-binding protein/CRF-R2 receptor complex. HEK293 CRF-R2/CRF-BP, CRF-induced calcium fluorescence. inhibition, % at 11.8 µM. 350,000 compounds, 0.59% hits. AID 588475;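 active = inhibition of the ligand-induced calcium signal above about 50% at the single tested concentration, limit read from the data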
TRPML3 ag: agonists of human TRPML3 channel. AID 1448. HEK293 TRPML3-YFP, Fluo-8 calcium fluorescence; 100% = the carbachol control signal. activation, % at 3 µM. Q8TDD5. 220,000 compounds, 0.29% hits;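 active = activation above its plate's cutoff, the mean activation of the plate's test wells plus 3 SD, cut at about 12% in these data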;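 note: 0% = DMSO only wells and 100% = carbachol wells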
Target sequence (Q8TDD5 whole entry, looked up): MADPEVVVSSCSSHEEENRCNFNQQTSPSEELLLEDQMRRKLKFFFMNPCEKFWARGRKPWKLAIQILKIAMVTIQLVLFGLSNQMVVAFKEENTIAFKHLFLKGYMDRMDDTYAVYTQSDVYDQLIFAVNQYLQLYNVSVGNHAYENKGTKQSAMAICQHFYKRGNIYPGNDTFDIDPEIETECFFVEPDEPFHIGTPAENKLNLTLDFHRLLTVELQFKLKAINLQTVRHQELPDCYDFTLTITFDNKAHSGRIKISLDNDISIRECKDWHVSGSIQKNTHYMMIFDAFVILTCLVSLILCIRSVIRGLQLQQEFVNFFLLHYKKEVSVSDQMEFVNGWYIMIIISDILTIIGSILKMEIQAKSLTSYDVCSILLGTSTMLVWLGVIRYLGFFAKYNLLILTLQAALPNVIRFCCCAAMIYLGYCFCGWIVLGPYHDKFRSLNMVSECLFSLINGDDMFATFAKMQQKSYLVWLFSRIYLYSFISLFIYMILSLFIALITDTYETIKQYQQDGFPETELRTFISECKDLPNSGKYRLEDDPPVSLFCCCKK
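Test system: TRPML3-YFP stable HEK293 cells. Doses: single point at 3 µM. Incubation: dye loading 1 h 37 °C then 30 min ambient, 125 s read. Signal: Fluo-8 calcium dye fluorescence, ex 470-495, em 515-575 nm. Measure: percent activation from peak-to-basal fluorescence ratio, scaled between DMSO and carbachol.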
IMP-1 inhibitor: blocks Pseudomonas aeruginosa IMP-1 metallo-beta-lactamase. purified IMP-1, nitrocefin hydrolysis, epi-absorbance fluorescence. inhibition, % at 5.6 µM. 290,000 compounds, 0.45% hits;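 active = inhibition above the mean plus 3 SD of all compounds in the same screening run, cut at about 4.5% in these data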;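 note: 0% = IMP-1 with DMSO and 100% = DMSO wells lacking enzyme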
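System: purified IMP-1 / Input: IMP-1 dispensed at 0.2 nM / Medium: 50 mM HEPES pH 7.1, 50 µM ZnSO4, 0.05% Brij 35 / Timing: 15 min enzyme–compound preincubation, then 25 min nitrocefin reaction, 25 °C / Technique: plate fluorescence quenching by hydrolysis product, ex 480/em 530 nm / Repeats: singlicate testing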
VIM-2 inhibitor: blocks Pseudomonas aeruginosa VIM-2 metallo-beta-lactamase | purified VIM-2, nitrocefin hydrolysis, epi-absorbance fluorescence | inhibition, % at 5.6 µM | 290,000 compounds, 0.89% hits | AID 1527;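 active = inhibition above the mean of all tested compounds plus 3 SD, cutoff set per screening run, cut at about 7.5% in these data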;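 note: red hydrolysis product quenches plate fluorescence so inhibitors raise well fluorescence; 0% = enzyme with DMSO and 100% = DMSO without enzyme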
* = called active by the depositor; . = no result given. An excerpt weighted towards active compounds, which were near 2.1% of everything screened.

SMILES	zfTRPN1 agonist	CRFBP-R2 agonist	CRFBP-R2 block	TRPML3 ag	IMP-1 inhibitor	VIM-2 inhibitor
CC(C)c1nc2sc3c(=S)nc[nH]c3c2c2c1CCC2	0	-1	-16	0	4.5*	-5
CCCCCCc1cc2cc(-c3nnc(-c4cc(OC)c(OC)c(OC)c4)o3)c(=O)oc2cc1O	0	99*	-41	1	-5	-5
CC(=O)Nc1ccc(NC(=O)CCCSc2nc3ccccc3[nH]2)cc1	2	2	-13	1	7.8*	-3
COC(=O)c1sc(NC(=O)CSc2n[nH]c(N)n2)c(C(=O)OC)c1C	0	0	7	0	-3	10*
CCOC(CNCc1cc(C)c2[nH]c3ccccc3c2c1C)OCC	.	-1	-17	.	.	.
Cc1ccc(NC(=O)c2ncn(CCCNCCCc3ccccc3)n2)cc1C	.	-1	-2	.	.	.
CCOC(=O)[C@H]1[C@H]2COc3ccc(C)cc3[C@@H]2N2C(=O)c3cc(F)c(F)cc3NC(=O)[C@@]12C	.	0	0	.	.	.
O=C(O)CNC(=O)c1ccc(NC(=O)/C(=C/c2ccccc2)NC(=O)c2ccccc2)cc1	.	1	-2	.	-4	0
CCN(CC)c1ccc(N=Cc2ccc(N(CC)CC)cc2O)cc1	-2	94*	-125	-1	-5	-5
CSc1nc2sc3c(c2c(=O)n1C)CCC3	.	0	-1	.	2	7.7*
CCC(C(=O)O)N1C(=O)/C(=C/C(C)=C/c2ccccc2)SC1=S (centres undefined)	0	-4	7	0	1	8.2*
CC1CC(C)CN(C(=O)C2CCN(C(=O)Nc3ccccc3)CC2)C1 (centres undefined)	.	-1	14	.	.	.
COc1cc(NC(=S)NCCC(c2ccccc2)c2ccccc2)c(OC)cc1Cl	0	2	65*	0	-3	-1
CCN1CCN(c2ccc(S(=O)(=O)N3CCOCC3)cc2NC(=O)c2ccc(F)cc2Cl)CC1	.	2	2	.	.	.
O=C(CSc1ccc(Br)cc1)NCC(c1ccco1)N1CCCCC1 (centres undefined)	.	0	-5	.	.	.
O=C(O)CN1C(=O)c2ccc(Oc3cccc4c3C(=O)N(CC(=O)O)C4=O)cc2C1=O	1	0	6	1	-3	-1
COC(=O)c1ccc(C(=O)OC)c(N)c1	-1	.	.	-1	-4	-1
O=C(NC(=S)Nc1ccc(F)cc1)c1ccc2c(c1)OCCO2	6	93*	-195	2	2	0
Cc1ccc(NS(=O)(=O)c2ccc(C(=O)N3CC(C)CC(C)C3)cc2)cc1 (centres undefined)	.	117*	-51	.	.	.
Cn1c(O)c(/C=N/NC(=O)c2cc3ccccc3cc2O)c2ccccc21	.	117*	-104	.	-3	-2
COc1ccc2oc(C(=O)c3ccccc3)c(NC(=O)CN3CCN(C)CC3)c2c1	2	3	-20	1	-2	9.2*
Cc1ccc(N(C(=O)c2nsc(Cl)c2Cl)C(C(=O)NC2CCCC2)c2ccc(O)cc2)cc1C (centres undefined)	-1	-6	88*	-1	-3	-3
O=C1c2cccc3c(N4CCCCC4)ccc(c23)C(=O)N1c1ccc(Cl)cn1	6	.	.	6	1	2
COc1ccc(OC)c(CN2CCN(S(=O)(=O)c3ccc(NC(C)=O)cc3)CC2)c1	-1	-7	53*	0	-6	-1
COc1cccc(NC(=O)C2C3C=CC(C3)C2C(=O)O)c1 (centres undefined)	.	0	-13	.	0	0
SMILES	zfTRPN1 agonist	CRFBP-R2 agonist	CRFBP-R2 block	TRPML3 ag	IMP-1 inhibitor	VIM-2 inhibitor
CCCCN(S(=O)(=O)c1ccccc1)S(=O)(=O)c1ccccc1	.	0	1	.	-2	-3
O=C(CC(CC(=O)c1ccccc1)C(=O)O)c1ccccc1	0	-1	-2	1	-4	8.9*
CCN1C/C(=C/c2ccc(N3CCOCC3)cc2)C(=O)/C(=C/c2ccc(N3CCOCC3)cc2)C1	9	114*	-126	11	-2	-1
COc1ccc(CC(=O)N/N=C(\C)CC(=O)Nc2ccc3c(c2)OCCO3)cc1OC	.	-1	0	.	-2	-1
COc1cccc(/C=N/NC(=O)c2csc(-n3nc(C)cc3C(F)(F)F)n2)c1	0	-3	15	0	-5	-3
CCc1ccccc1NC(=O)CCS(=O)(=O)c1ccc(OC)cc1	.	-4	11	.	37*	-2
Cc1ccccc1CN1CCSc2sccc2C1=O	-3	-5	12	0	-3	-2
O=[N+]([O-])c1ccc(NC(=S)NCCc2ccc(F)cc2)cc1	11	29	54*	6	-2	0
C[C@@H]1CN([C@@H](C)CO)C(=O)CCCn2nncc2CO[C@@H]1CN(C)S(=O)(=O)c1ccc(Oc2ccccc2)cc1	.	0	-2	.	.	.
COc1ccc(-c2nnc(SCC(=O)Nc3c(Cl)cc(Cl)cc3C(=O)O)o2)cc1	.	-1	9	.	.	.
COc1ccc(OC)c(Nc2nc(-c3sc(NC(=O)C(C)(C)C)nc3C)cs2)c1	0	3	-17	3	-2	-2
CN1C(=S)NC(C)(C)CC1(C)c1ccc(O)cc1O (centres undefined)	0	-2	-9	0	-3	8.3*
O=C1c2cccc3c([N+](=O)[O-])c(O)cc(c23)C(=O)N1Nc1ccccc1	2	-1	-1	1	-4	-2
CCOc1cc(CNS(=O)(=O)c2ccc3c(c2)CC(=O)N3C)cc(OCC)c1OCC	.	1	-2	.	-4	-4
O=C(Nc1cc(S(=O)(=O)N2CCCCC2)ccc1N1CCCCC1)C1CC1	-1	1	103*	0	-2	0
Cc1nc2c(c(=O)c3ccccc3n2C)c(=O)n1-c1ccccc1	0	-2	23	1	-4	6
COc1ccccc1/C=C/c1nc(S(=O)(=O)c2ccccc2)c(NCCN(C)C)o1	.	3	40	.	1	1
CC12CCC(C/C1=N\OC(=O)c1c(F)cccc1F)C2(C)C (centres undefined)	-1	0	95*	0	-3	-3
Cn1cc(SCC(=O)N2CCOCC2)c2ccccc21	0	-4	-2	0	-2	0
Nc1c(C=C2C=CC(=O)C=C2)c(=O)nc2sc(CC(=O)N3CCOCC3)nn12	.	0	8	.	-1	1
Cc1ccc(NC(=O)C2CCN(S(=O)(=O)c3ccc4c(c3)NC(=O)CO4)CC2)cc1	.	0	-1	.	-4	-3
Cc1ccccc1NC1=NC(=S)N(c2ccccc2)C12CCCCC2	-2	2	61*	-1	-2	-4
O=C(NNC(=O)c1ccc(Oc2ccc(C3SCCS3)cc2)o1)c1ccc(Cl)cc1	1	0	-3	1	5.2*	-1
